Only some compounds are listed: those with a hit (about 3.7% of all), similar ones and a draw of the others.
rCAG RNA binder: binders of r(CAG) RNA repeats, primary screen, biochemical, fluorescence; actives 1.3% (n = 370,000); r(CAG) RNA repeat, TO-PRO-1 dye displacement fluorescence; inhibition, % at 3 µM;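 active = inhibition above the plate cutoff, the mean of all test compounds on that plate plus 3 SD, cut at about 35% in these data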;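 also: 0% = DMSO alone and 100% = 100 µM mitoxantrone as full dye displacement; higher means more dye released from RNA so lower well fluorescence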
TAAR1 agonist: human TAAR1 agonists, primary screen, Fluo-8 calcium fluorescence, CHO RD-HGA16 cells. actives 0.99% (n = 360,000). vehicle wells 0%, saturating PEA agonist 100%. Trace amine-associated receptor 1 (Homo sapiens), Q96RJ0. activation, % at 3 µM;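 active = activation above the mean activation of all test compounds in the run plus 3 SD, cut at about 38% in these data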
Target sequence (Q96RJ0 whole entry, looked up): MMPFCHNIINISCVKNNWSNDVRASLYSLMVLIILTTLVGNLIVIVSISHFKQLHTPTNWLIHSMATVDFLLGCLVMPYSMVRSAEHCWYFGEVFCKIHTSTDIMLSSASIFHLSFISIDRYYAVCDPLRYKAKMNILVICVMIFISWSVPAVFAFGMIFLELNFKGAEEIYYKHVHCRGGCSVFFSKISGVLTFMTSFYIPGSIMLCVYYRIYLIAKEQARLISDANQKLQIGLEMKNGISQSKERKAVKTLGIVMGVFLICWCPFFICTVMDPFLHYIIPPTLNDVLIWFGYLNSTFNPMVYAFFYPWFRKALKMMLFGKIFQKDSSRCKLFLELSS
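Signal – calcium-sensitive Fluo-8 signal, excitation 470-495, emission 515-575 nm · System – RD-HGA16 (CHO) cells co-expressing Gα16 and hTAAR1 · Incubation – 17-24 h seeding, 75 min 37 °C dye, 30 min RT · Compound dosing – 3 µM single concentration · Repeats – no replicates (n 1)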
core dimer inh: inhibitors of HCV core protein dimerization, primary screen, biochemical, TR-FRET, high-throughput | TR-FRET GST/Flag-core106 dimerization, 1536-well | inhibition, % at 5 µM | actives 0.33% (n = 300,000) | AID 1899, 2009;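 active = inhibition above the mean of all tested compounds plus 3 SD, set per screening campaign, cut at about 45% in these data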
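test system = GST/Flag-tagged HCV core106 proteins | probe or stimulus = Eu donor and XL665 acceptor anti-tag antibodies | times = compound-protein-antibody incubation 4 h at 22.5 °C | signal = TR-FRET, excitation 340 nm, emission 617 and 671 nm | measure = percent inhibition of core106 dimerization signal | controls = wells lacking GST-core106 and wells with excess unlabelled core106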
HCV NS3 hel inh: inhibitors of HCV NS3 helicase, primary screen, biochemical, Cy5 molecular beacon fluorescence. Hepatitis C virus NS3 helicase. NS3 helicase DNA unwinding. inhibition, % at 10.9 µM. actives 0.56% (n = 290,000). AID 1800, 2009;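 active = inhibition above the mean of all tested compounds plus 3 SD, set per campaign, cut at about 35% in these data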;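 also: 0% = DMSO wells and 100% = thioflavine S control wells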
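Assay system: hepatitis C virus NS3 helicase domain fragment enzyme. Also added: annealed dual-labelled DNA beacon duplex, ATP-started. Timing: 1 h reaction at 25 °C, ATP-initiated. Technique: Cy5 fluorescence at 0 and 60 min, beacon hairpin quenching. Evaluation: % inhibition of unwinding. Replication: one well per compound.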
TAAR1 antagonist: human TAAR1 antagonists, primary screen, Fluo-8 calcium fluorescence, CHO RD-HGA16 cells. antagonist. AID 624466, 2012. Trace amine-associated receptor 1 (Homo sapiens), Q96RJ0. inhibition, % at 3 µM. actives 1.5% (n = 360,000);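 active = inhibition above a per-plate cutoff, the mean inhibition of test compounds on that plate plus 3 SD, cut at about 49% in these data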;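 also: 0% = DMSO plus EC80 beta-PEA response and 100% = DMSO alone without agonist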
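Assay system: RD-HGA16 CHO cells with stable hTAAR1 and Gα16 / Reagent: EC80 β-phenethylamine stimulus / Doses: 3 µM, single point / Timing: dye loading 75 min at 37 °C, then 30 min room temperature / Measured by: Fluo-8 intracellular calcium dye fluorescence, real-time kinetic reads / Controls: vehicle wells and EC80 agonist wells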
rCAG binder conf: small molecules binding CAG repeat RNA – biochemical, fluorescence, confirmation. shares compounds with rCAG RNA binder. inhibition, % at 3 µM. r(CAG) RNA repeat, TO-PRO-1 dye displacement fluorescence. AID 652065, 2013. actives 70% (n = 4,300);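 active = inhibition above a per-plate cutoff, the mean inhibition of sample wells plus 3 SD, cut at about 35% in these data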;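 also: loss of TO-PRO-1 fluorescence as compound displaces dye from 1x1 AA loop RNA; 0% = DMSO only wells and 100% = 100 µM mitoxantrone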
dCAG dye counter: displacement of TO-PRO-1 from CAG DNA duplex, counter-screen for rCAG RNA repeat binder project, biochemical, fluorescence, TO-PRO-1 dye, d(CAG) DNA oligo. inhibition, % at 3 µM. shares compounds with rCAG RNA binder. AID 652068, 2013. d(CAG) DNA oligo TO-PRO-1 dye displacement. actives 94% (n = 4,300);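 active = inhibition above its plate's cutoff, the mean test-well inhibition plus 3 SD, cut at about 4.8% in these data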;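 also: 0% = DNA dye mix with DMSO and 100% = 100 µM mitoxantrone; hits displace the dye from DNA and so lower well fluorescence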
DNA CAG DR: inhibitors of DNA CAG/GTC TO-PRO-1 complex, dose response, counter-screen for rCAG RNA repeat binder project, biochemical, fluorescence, TO-PRO-1 dye. shares compounds with rCAG RNA binder. DNA CAG/GTC duplex TO-PRO-1 dye displacement fluorescence. IC50, µM. actives 20% (n = 250); in the data active = IC50 below about 10 µM
Starred values were filed as active, the others as inactive; i = inactive; / = not tested or not shown; ! = repeats disagree.

SMILES	rCAG RNA binder	TAAR1 agonist	core dimer inh	HCV NS3 hel inh	TAAR1 antagonist	rCAG binder conf	dCAG dye counter	others
COC(=O)c1cc(C(C)c2c[nH]c3ccccc23)n2ccccc12 (stereo not drawn)	5	/	/	/	/	/	/
CCOc1ccc(NC(=O)COc2ccc(-n3cnnn3)cc2)cc1	1	7	/	/	-3	/	/
Cc1ccc(-c2nc3ccc(Cl)cn3c2Cc2ccccc2C(F)(F)F)cc1	42*	5	/	/	-7	34	6.8*
Cc1ccc(Nc2nnc(SCC(=O)NC(Cc3c[nH]c4ccccc34)C(=O)O)s2)cc1 (stereo not drawn)	38*	6	6	21	12	28	8.6*
O=C(O)CCSc1nnc(COc2cccc3ccccc23)n1-c1cccc(Cl)c1	44*	3	13	-14	-17	45*	12*
O=C(N=Nc1c(O)[nH]c2ccccc12)c1cc(NS(=O)(=O)c2cccs2)cc(NS(=O)(=O)c2cccs2)c1	67*	0	16	9	-12	73*	35*
C[C@H](c1ccccc1)N1C[C@@H](COCc2ccccc2)Oc2cccc(Oc3ccc(C(C)(C)C)cc3)c2S1(=O)=O	4	2	/	/	-3	/	/
CC(=O)Nc1ccc(S(=O)(=O)NNC(=O)c2cc3c4ccccc4n(C)c3s2)cc1	36*	1	14	0	0	31	16*
O=C(Nc1cccc(Cl)c1)Nc1nnc(-c2ccncc2)s1	66*	15	18	2	-10	45*	22*
O=C(O)CN1C(=O)/C(=C\c2cc(Br)ccc2OCc2ccccc2F)SC1=S	65*	-1	9	25	-12	87*	61*
Cc1cc(Br)cn2c(Cc3ccccc3C(F)(F)F)c(-c3cccc(Br)c3)nc12	47*	-2	/	/	14	7	3
COC1C=COC2(C)Oc3c(C)c(O)c4c(O)c(c(CN5CCN(C)CC5)c(O)c4c3C2=O)NC(=O)C(C)=CC=CC(C)C(O)C(C)C(O)C(C)C(OC(C)=O)C1C (stereo not drawn)	37*	0	/	/	-9	34	7.5*
Cc1c(C)c2c(OCC(=O)N[C@@H](Cc3ccccc3)C(=O)O)cc3c(c2oc1=O)CCC(C)(C)O3	45*	0	4	-29	5	48*	13*
COc1ccc(C=C2SC(=S)N(CCCC(=O)Nc3ccc(C(=O)O)c(O)c3)C2=O)cc1OC	80*	1	/	/	0	75*	41*
Cc1cc(NS(=O)(=O)c2ccc(NC(=O)Nc3cccc(C(F)(F)F)c3)cc2)no1	50*	2	12	-14	2	53*	20*
O=C(CSc1nnc(-c2ccc(Br)cc2)o1)Nc1cccc(C(=O)O)c1	20	0	13	4	-11	/	/
C[C@H]1CN(c2ccc(N3CCN(C(=O)OC(C)(C)C)C[C@@H]3C)cc2C#N)CCN1Cc1ccccc1	4	-1	/	/	9	/	/
c1ccc(-c2c[nH]c3cccc(C4CCCCC4)c23)cc1	4	/	/	/	/	/	/
CC(Oc1ccc(Cl)cc1)C(=O)Nc1ccc(S(=O)(=O)Nc2nccs2)cc1 (stereo not drawn)	44*	33	2	3	22	36*	11*
Cc1ccc(Nc2ccc(N)cc2S(=O)(=O)O)cc1	36*	0	-11	6	8	26	7.2*
CCOC(=O)c1c(C)[nH]c(C(=O)/C(C#N)=C/c2ccc(OC)c(OC)c2)c1C	14	8	9	20	-27	/	/
CCOc1ccc2nc(NS(=O)(=O)Cc3ccccc3)sc2c1	44*	2	3	19	6	29	10*
CC(C)CN1C(=O)c2ccc(C(=O)Nc3ccccc3C(=O)O)cc2C1=O	56*	2	-5	9	-44	57*	18*
COC(=O)c1cnc(Nc2nc(C(N)Cc3ccc(Cl)cc3)cs2)nc1C(F)(F)F (stereo not drawn)	18	10	/	/	-9	/	/
CC(=O)c1cccc(NC(=O)C(OC(=O)c2ccccc2NS(=O)(=O)c2cccs2)c2ccccc2)c1 (stereo not drawn)	43*	1	39	7	16	36*	17*
SMILES	rCAG RNA binder	TAAR1 agonist	core dimer inh	HCV NS3 hel inh	TAAR1 antagonist	rCAG binder conf	dCAG dye counter	others
CCOc1ccc(N2C(=O)C3ON(c4ccccc4)C(c4cccs4)C3C2=O)cc1 (stereo not drawn)	7	1	15	-6	2	/	/
Cn1c(=O)oc2ccc(S(=O)(=O)Nc3ccc(Cl)cc3[N+](=O)[O-])cc21	19	8	/	/	-10	/	/
N#C/C(=C\c1ccccc1OCc1ccc(C(=O)O)cc1)C(=O)Nc1ccc(O)cc1	44*	0	8	33	16	34	10*
O=C(O)c1cccc(NC(=O)c2cc(NC(=O)c3ccccc3)cc(NC(=O)c3ccccc3)c2)c1	66*	4	5	33	-8	60*	24*
COc1ccc(C2CC(c3ccccc3)=NN2c2ccc(Cl)c(C(=O)O)c2)cc1 (stereo not drawn)	61*	2	23	-5	28	55*	17*
CCCS(=O)(=O)c1c(S(=O)(=O)CCC)c2c(N)cccn2c1C(=O)c1ccc(Br)cc1	52*	0	26	23	2	21	11*
CCSc1nsc(NC(=O)Nc2ccccc2F)n1	26	14	5	5	23	/	/
CC1(C(=O)NS(=O)(=O)Cc2cccc(Cl)c2)CCN1C(=O)Cc1ccc(-c2ccccc2)cc1 (stereo not drawn)	72*	1	/	/	-10	70*	29*	DNA CAG DR=i
CCOC(=O)Oc1ccc2oc(C)c(C(=O)OCCOC)c2c1	-8	17	-5	7	9	/	/
COc1ccc(Cn2ccc3ccc(-c4ccc5ccn(C(=O)C6CCC6)c5c4)cc32)cc1	17	/	/	/	/	/	/
CC(C)Cc1nn2c(N)c(/C=C3\C=Nc4ccccc43)c(=O)nc2s1	38*	1	0	9	10	62*	21*
O=C(c1cnccn1)N1CCc2ccccc2C1	0	1	3	-4	-25	/	/

Source: PubChem BioAssay
